TPT1 inhibitor: C. albicans TPT1 enzyme inhibition; recombinant caTPT1, FP RNA substrate dephosphorylation; 0.81% of 300,000 active; inhibition, % at 5 µM; AID 1962;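 active = inhibition above the mean of all tested compounds plus 3 SD, set per screening campaign, cut at about 24% in these data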;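 also: plate controls were DMSO alone for no effect and ferristatin control at 100 nM for full effect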
ATG4B inh: blocks human ATG4B protease cleavage of LC3 substrate | ATG4B cleavage of LC3-PLA2, NBD-HPC fluorescence, 1 h | AID 504462 | inhibition, % at 8.33 µM | Q9Y4P1 | 0.51% of 340,000 active; in the data active = inhibition above about 40%
Target sequence (Q9Y4P1 whole entry, looked up): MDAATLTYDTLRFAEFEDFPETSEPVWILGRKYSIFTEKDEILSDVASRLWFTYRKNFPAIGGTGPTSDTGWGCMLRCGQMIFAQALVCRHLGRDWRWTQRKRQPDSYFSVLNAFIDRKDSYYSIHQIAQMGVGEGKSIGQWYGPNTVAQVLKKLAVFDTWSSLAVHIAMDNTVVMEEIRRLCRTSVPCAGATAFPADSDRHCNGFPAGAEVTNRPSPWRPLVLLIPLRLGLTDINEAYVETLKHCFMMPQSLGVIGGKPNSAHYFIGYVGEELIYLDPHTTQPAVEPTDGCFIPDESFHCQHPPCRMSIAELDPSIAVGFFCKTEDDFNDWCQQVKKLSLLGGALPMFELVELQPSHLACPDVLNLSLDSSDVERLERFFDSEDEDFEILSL
Rpn11 block: blocks the human proteasome subunit Rpn11 | human 26S proteasome, Ub4-pepOG fluorescence polarization; 20S core pre-blocked with epoxomicin | inhibition, % at 20 µM | 0.59% of 360,000 active;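 active = inhibition at 20 µM, scaled to each plate's controls, above about 33%, limit read from the data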
CSN inh: blocks human CSN-mediated cullin deneddylation; Q92905; Purified CSN, SCF-Nedd8-OG deneddylation, fluorescence polarization; inhibition, % at 12.5 µM; 0.38% of 360,000 active; AID 651999;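 active = pattern-corrected inhibition above about 35%, with an unprinted fluorescence ratio check between 0.5 and 1.5, limit read from the data, passing the limit was not always enough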;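 also: 0% = enzyme with substrate and 100% = substrate without enzyme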
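Test system: Human Csn5 produced in HEK293T cells | Compound: 12.5 µM single point | Times: 90 min, room temperature | Signal: Fluorescence polarization readout | Read-out basis: % inhibition of substrate cleavage by Csn5 | Controls: no-enzyme wells high, enzyme-with-substrate wells low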
SENP1 FRET inh: SENP1 (human) catalytic domain inhibition; Q9P0U3; recombinant SENP1 catalytic domain, CyPet-SUMO1-YPet FRET cleavage; inhibition, % at 10 µM; 0.21% of 360,000 active;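 active = inhibition at least 30% at 10 µM, raw YFP signal under a set limit, fluorescence ratio 0.5 to 1.5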;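 also: 0% = enzyme with DMSO and 100% = no enzyme wells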
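Test system: hSENP1 catalytic domain, recombinant; Amount: 20 pM final SENP1 enzyme; Medium: Tris pH 8 buffer plus EDTA, NaCl, BME, BSA, NP40, catalase; Schedule: 50 min enzyme reaction, room temperature, light-protected; Technique: FRET fluorescence in CFP and YFP emission channels; Controls: no-enzyme wells low, DMSO-plus-enzyme wells high control.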
HNF4A DNA FP: change in binding of human HNF4 alpha to DNA; HNF4a-FITC DNA binding, fluorescence polarization, 1 h; 0.3% of 360,000 active; P41235; activity change, % at 10 µM; in the data active = activity change above about 30%, passing the limit was not always enough
SENP1 conf: SENP1 (human) inhibition, single concentration confirmation | shares compounds with SENP1 FRET inh | recombinant SENP1, CyPet-SUMO1-YPet FRET cleavage | inhibition, % at 10 µM | 34% of 520 active; in the data active = inhibition mostly above about 35%, no sharp cut-off; inactive = mostly below about 32%;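 also: 0% = enzyme with DMSO and 100% = no enzyme control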
SENP1 kinetic: confirmation of human SENP1 SUMO protease inhibitors, kinetic; recombinant SENP1, CyPet-SUMO1-YPet FRET kinetic cleavage; AID 651690; inhibition, % at 10 µM; 26% of 520 active; shares compounds with SENP1 FRET inh; in the data active = inhibition mostly above about 32%, no sharp cut-off; inactive = mostly below about 29%;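 also: 0% = DMSO with enzyme and 100% = no enzyme substrate only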
* marks the source's active call; other numbers are inactive results. Most compounds without a hit are left out; they make up all but 2% or so of the library.

What do the screens show for `Cc1ccc(S(=O)(=O)N2[C@@H](c3ccccc3F)C(C(=O)O)=CC[C@H]2c2ccc(Cl)c(Cl)c2)cc1`?
TPT1 inhibitor: -3.9; ATG4B inh: 9.0; Rpn11 block: 14.8; CSN inh: -0.9; SENP1 FRET inh: 0.4; HNF4A DNA FP: -2.9

What do the screens show for `COc1ccc(N(C)S(=O)(=O)c2cccc(C(=O)NCc3ccc(C)cc3)c2)cc1`?
ATG4B inh: -7.7; Rpn11 block: 1.5; CSN inh: -2.5; SENP1 FRET inh: 2.3; HNF4A DNA FP: 1.3

How did C#CCOCCOCCOCCNc1nc(N2CCN(C(=O)[C@H](CCCN=C(N)N)n3cc(C(N)[C@@H](C)CC)nn3)CC2)nc(N2CCN(C(=O)[C@H](CCCCN)n3cc([C@@H](N)CC(N)=O)nn3)CC2)n1 (stereo not given in full) do in these assays?
ATG4B inh: 2.8; Rpn11 block: -4.1; CSN inh: -2.9; SENP1 FRET inh: 2.4; HNF4A DNA FP: 4.7

What do the screens show for `COc1ccc2c(c1)c1nc3ccccc3nc1n2CCn1c(=O)oc2ccccc21`?
TPT1 inhibitor: -0.6; ATG4B inh: -6.8; Rpn11 block: 4.2; CSN inh: 3.6; SENP1 FRET inh: 53.8*; HNF4A DNA FP: 2.9; SENP1 conf: 130.6*; SENP1 kinetic: 83.0*

What do the screens show for `N#Cc1c(SCC(=O)Nc2cccc(F)c2)sc2c(O)cc(=O)[nH]c12`?
TPT1 inhibitor: 5.9; ATG4B inh: 5.7; Rpn11 block: 33.4; CSN inh: 8.7; SENP1 FRET inh: -4.8; HNF4A DNA FP: -15.9

What do the screens show for `Cc1nc2ccc(NS(=O)(=O)c3c(F)cccc3F)cc2s1`?
ATG4B inh: -2.8; Rpn11 block: 18.2; CSN inh: 8.5; SENP1 FRET inh: 52.5*; HNF4A DNA FP: 22.9; SENP1 conf: 25.9; SENP1 kinetic: 25.4*

Results for COc1ccc(N2C(=O)C3C(C2=O)C(C(=O)c2ccc(Cl)cc2)N2CCCC32)cc1 (stereo not given) ?
TPT1 inhibitor: 18.6; ATG4B inh: 2.1; Rpn11 block: 30.5; CSN inh: 6.4; SENP1 FRET inh: 71.4*; HNF4A DNA FP: 5.9; SENP1 conf: 76.8*; SENP1 kinetic: 49.7*

How did CSc1ncc(CNc2cc([N+](=O)[O-])ccc2C)c(N)n1 do in these assays?
TPT1 inhibitor: -0.9; ATG4B inh: 3.8; Rpn11 block: 4.8; CSN inh: -0.9; SENP1 FRET inh: 37.4*; HNF4A DNA FP: -0.1; SENP1 conf: 2.5; SENP1 kinetic: 8.8

Results for CN(C)CCNc1nc2sc3c(c2c(=O)n1CCc1ccccc1)CCCCC3 ?
TPT1 inhibitor: 1.1; ATG4B inh: -3.8; Rpn11 block: 10.5; CSN inh: 9.8; SENP1 FRET inh: -0.9; HNF4A DNA FP: 0.6

What do the screens show for `Nc1cc2cccnc2cc1Cl`?
ATG4B inh: 0.3; Rpn11 block: -3.4; CSN inh: 59.4; SENP1 FRET inh: 42.1*; HNF4A DNA FP: 5.3; SENP1 conf: 19.2; SENP1 kinetic: 4.2

Results for COc1ccc2nc(SCC(=O)Nc3cc(C)on3)c(C#N)cc2c1 ?
TPT1 inhibitor: -0.8; ATG4B inh: -6.2; Rpn11 block: 11.6; CSN inh: 1.9; SENP1 FRET inh: 47.9*; HNF4A DNA FP: 2.8; SENP1 conf: -37.5; SENP1 kinetic: 12.8

How did O=c1[nH]c(/C(Cl)=C/c2cc(Cl)ccc2O)nc2cc(Cl)ccc12 do in these assays?
TPT1 inhibitor: 5.3; ATG4B inh: 26.6; Rpn11 block: 5.4; CSN inh: 3.6; SENP1 FRET inh: 58.5*; HNF4A DNA FP: 1.2; SENP1 conf: 88.9*; SENP1 kinetic: 73.2*

How did Cc1ccc(-c2csc3nc(-c4ccncc4)[nH]c(=O)c23)cc1 do in these assays?
TPT1 inhibitor: 2.3; ATG4B inh: 1.1; CSN inh: 43.7*; SENP1 FRET inh: 43.1*; HNF4A DNA FP: 77.3*; SENP1 conf: 40.4*; SENP1 kinetic: 31.4

Results for COc1ccc2c(c1)c1nc3ccccc3nc1n2Cc1ccc(OC(C)C)c(OC)c1 ?
TPT1 inhibitor: -1.4; ATG4B inh: -2.6; Rpn11 block: -18.6; CSN inh: -6.0; SENP1 FRET inh: 34.8*; HNF4A DNA FP: 0.8; SENP1 conf: 46.7*; SENP1 kinetic: 34.3*

Assay outcomes (PubChem BioAssay)
